Data published in ChEMBL document CHEMBL3400032 (Bioorg Med Chem, 2015).

Legend:
[1] = Drug metabolism in human liver S9 fraction assessed as compound remaining at 1 uM after 30 mins by HPLC/MS/MS analysis relative to control; type: ADME, subcellular; conditions: read-out: Stability
Summary of the method: (§1)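 Test compound at 1 µM final, incubated 30 min at 37 °C in serum, or in S9 mix (50 mM potassium phosphate pH 7.4, 3 mM NADPH, 1 mg protein/mL pooled male SD rat or human liver S9). Preincubated 5 min at 37 °C, compound added in acetonitrile–water (1:1), stopped with ice-cold acetonitrile, centrifuged, filtered, parent and carboxylate hydrolysate quantified by HPLC-MS/MS.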

Rattus norvegicus [2] = assay: Oral bioavailability in rat assessed as 2-(3-aminopiperidin-1-yl)-3-(2-chloro-5-fluorobenzyl)-5-methyl-4-oxo-4,5-dihydro-3H-imidazo[4,5-c]quinoline-8-carboxylic acid level at 10 mg/kg; type: ADME, organism-based; conditions: in vivo
[3] = Solubility of the compound at pH 2.5; type: physicochemical; conditions: buffer
[4] = Drug metabolism in rat serum assessed as compound remaining at 1 uM after 30 mins by HPLC/MS/MS analysis relative to control; type: ADME, cell-free; conditions: read-out: Stability; summary of the method: as §1
Rattus norvegicus [5] = assay: Tmax in rat assessed as 2-(3-aminopiperidin-1-yl)-3-(2-chloro-5-fluorobenzyl)-5-methyl-4-oxo-4,5-dihydro-3H-imidazo[4,5-c]quinoline-8-carboxylic acid level at 10 mg/kg, po; type: ADME, organism-based; set-up: dose 10 mg/kg, route oral; conditions: in vivo
Dipeptidyl peptidase 4 = Dipeptidyl peptidase 4 (Homo sapiens, UniProt P27487); assay: Inhibition of human DPP4
Chain of Dipeptidyl peptidase 4 (P27487 whole entry): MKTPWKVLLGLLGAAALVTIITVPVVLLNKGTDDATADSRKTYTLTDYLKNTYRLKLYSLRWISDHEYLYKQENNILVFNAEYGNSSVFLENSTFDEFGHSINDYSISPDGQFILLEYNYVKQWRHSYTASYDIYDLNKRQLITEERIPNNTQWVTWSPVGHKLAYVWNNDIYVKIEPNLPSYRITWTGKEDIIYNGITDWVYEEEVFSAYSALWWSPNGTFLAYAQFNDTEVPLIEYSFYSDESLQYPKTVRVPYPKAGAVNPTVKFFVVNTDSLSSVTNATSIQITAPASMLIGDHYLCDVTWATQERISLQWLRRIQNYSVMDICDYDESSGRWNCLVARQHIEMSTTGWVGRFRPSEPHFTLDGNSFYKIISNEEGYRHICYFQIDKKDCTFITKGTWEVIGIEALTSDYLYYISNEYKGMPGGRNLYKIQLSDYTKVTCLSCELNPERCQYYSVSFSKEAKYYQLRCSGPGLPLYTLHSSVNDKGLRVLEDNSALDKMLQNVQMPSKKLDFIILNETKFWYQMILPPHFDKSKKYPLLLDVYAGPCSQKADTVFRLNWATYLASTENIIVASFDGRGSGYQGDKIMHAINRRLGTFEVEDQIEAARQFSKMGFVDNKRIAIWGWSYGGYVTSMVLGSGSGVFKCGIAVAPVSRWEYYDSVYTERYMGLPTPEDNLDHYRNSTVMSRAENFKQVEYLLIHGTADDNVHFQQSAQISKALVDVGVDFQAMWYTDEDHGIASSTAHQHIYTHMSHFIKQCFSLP

[6] = Permeability of the compound at pH 5 by PAMPA; type: ADME; conditions: read-out: permeability
[7] = Solubility of the compound at pH 7.4; type: physicochemical; conditions: buffer
[8] = Drug metabolism in human serum assessed as compound remaining at 1 uM after 30 mins by HPLC/MS/MS analysis relative to control; type: ADME, cell-free; conditions: read-out: Stability; summary of the method: as §1
[9] = Drug metabolism in Sprague-Dawley rat liver S9 fraction assessed as compound remaining at 1 uM after 30 mins by HPLC/MS/MS analysis relative to control; type: ADME, subcellular; conditions: read-out: Stability; summary of the method: as §1
[10] = Permeability of the compound at pH 7.4 by PAMPA; type: ADME; conditions: read-out: permeability
Rattus norvegicus [11] = assay: Cmax in rat assessed as 2-(3-aminopiperidin-1-yl)-3-(2-chloro-5-fluorobenzyl)-5-methyl-4-oxo-4,5-dihydro-3H-imidazo[4,5-c]quinoline-8-carboxylic acid level at 10 mg/kg, po; type: ADME, organism-based; set-up: dose 10 mg/kg, route oral; conditions: in vivo
[12] = Solubility of the compound at pH 5.5; type: physicochemical; conditions: buffer
Rattus norvegicus [13] = assay: AUC in rat assessed as 2-(3-aminopiperidin-1-yl)-3-(2-chloro-5-fluorobenzyl)-5-methyl-4-oxo-4,5-dihydro-3H-imidazo[4,5-c]quinoline-8-carboxylic acid level at 10 mg/kg, po; type: ADME, organism-based, Plasma; set-up: dose 10 mg/kg, route oral; conditions: in vivo
[14] = Drug metabolism in Sprague-Dawley rat liver S9 fraction assessed as 2-(3-aminopiperidin-1-yl)-3-(2-chlorobenzyl)-5-methyl-4-oxo-4,5-dihydro-3H-imidazo[4,5-c]quinoline-8-carboxylic acid formation at 1 uM after 30 mins by HPLC/MS/MS analysis relative to control; type: ADME, subcellular; conditions: s9, 0.5 h; summary of the method: as §1
[15] = Drug metabolism in human liver S9 fraction assessed as 2-(3-aminopiperidin-1-yl)-3-(2-chlorobenzyl)-5-methyl-4-oxo-4,5-dihydro-3H-imidazo[4,5-c]quinoline-8-carboxylic acid formation at 1 uM after 30 mins by HPLC/MS/MS analysis relative to control; type: ADME, subcellular; conditions: s9, 0.5 h; summary of the method: as §1
Serum [16] = assay: Drug metabolism in human serum assessed as 2-(3-aminopiperidin-1-yl)-3-(2-chlorobenzyl)-5-methyl-4-oxo-4,5-dihydro-3H-imidazo[4,5-c]quinoline-8-carboxylic acid formation at 1 uM after 30 mins by HPLC/MS/MS analysis relative to control; type: ADME, cell-free; conditions: 0.5 h; summary of the method: as §1
Serum [17] = assay: Drug metabolism in rat serum assessed as 2-(3-aminopiperidin-1-yl)-3-(2-chlorobenzyl)-5-methyl-4-oxo-4,5-dihydro-3H-imidazo[4,5-c]quinoline-8-carboxylic acid formation at 1 uM after 30 mins by HPLC/MS/MS analysis relative to control; type: ADME, cell-free; conditions: 0.5 h; summary of the method: as §1
[18] = Volume of distribution at steady state in rat at 1 mg/kg, iv; type: ADME, organism-based; set-up: dose 1 mg/kg, route intravenous; conditions: in vivo, read-out: Vdss
[19] = Clearance in rat at 1 mg/kg, iv; type: ADME, organism-based; set-up: dose 1 mg/kg, route intravenous; conditions: in vivo
[20] = Half life in rat at 1 mg/kg, iv; type: ADME, organism-based; set-up: dose 1 mg/kg, route intravenous; conditions: in vivo
[21] = AUC in rat at 1 mg/kg, iv; type: ADME, organism-based; set-up: dose 1 mg/kg, route intravenous; conditions: plasma
[22] = AUC in rat at 1.5 mg/kg, iv; type: ADME, organism-based; set-up: dose 1.5 mg/kg, route intravenous; conditions: plasma
Liver microsome [23] = assay: Clearance in human liver microsomes assessed per mg protein
Liver microsome [24] = assay: Clearance in Sprague-Dawley rat liver microsomes assessed per mg protein
[25] = Volume of distribution at steady state in rat at 1.5 mg/kg, iv; type: ADME, organism-based; set-up: dose 1.5 mg/kg, route intravenous; conditions: in vivo, read-out: Vdss
[26] = Clearance in rat at 1.5 mg/kg, iv; type: ADME, organism-based; set-up: dose 1.5 mg/kg, route intravenous; conditions: in vivo
[27] = Half life in rat at 1.5 mg/kg, iv; type: ADME, organism-based; set-up: dose 1.5 mg/kg, route intravenous; conditions: in vivo
Rattus norvegicus [28] = assay: Oral bioavailability in rat assessed as 2-(3-aminopiperidin-1-yl)-3-(2-chlorobenzyl)-5-methyl-4-oxo-4,5-dihydro-3H-imidazo[4,5-c]quinoline-8-carboxylic acid level at 10 mg/kg; type: ADME, organism-based; conditions: in vivo

Row | Structure (SMILES) | remaining at 0.5 h, 1 µM [1] | remaining at 0.5 h, 1 µM [4] | Papp [6] | remaining at 0.5 h, 1 µM [8] | remaining at 0.5 h, 1 µM [9] | Papp [10] | Drug metabolism [14] | Drug metabolism [15] | Drug metabolism (Serum [16]) | Drug metabolism (Serum [17]) | further results
1 | Cc1oc(=O)oc1COC(=O)c1ccc2c(c1)c1nc(N3CCC[C@@H](N)C3)n(Cc3cc(F)ccc3Cl)c1c(=O)n2C.Cl | 3.5% | < 0.5% | 11 ×10⁻⁶ cm/s | < 0.5% | 1% | 8.4 ×10⁻⁶ cm/s | – | – | – | – | F (Rattus norvegicus [2]): 11.7%; solubility [3]: 25 µg/mL; Tmax (Rattus norvegicus [5]): 2 h; IC50 (Dipeptidyl peptidase 4): 4.7 nM; solubility [7]: < 1 µg/mL; Cmax (Rattus norvegicus [11]): 14.8 ng/mL; solubility [12]: 2 µg/mL; AUC (Rattus norvegicus [13]): 72.7 ng·h/mL
2 | CN(C)CCCOC(=O)c1ccc2c(c1)c1nc(N3CCC[C@@H](N)C3)n(Cc3ccccc3Cl)c1c(=O)n2C.Cl | > 99% | 38% | < 0.1 ×10⁻⁶ cm/s | < 0.5% | > 99% | < 0.1 ×10⁻⁶ cm/s | metabolite_detected | metabolite_detected | metabolite_detected | metabolite_detected | –
3 | Cl.Cn1c(=O)c2c(nc(N3CCC[C@@H](N)C3)n2Cc2ccccc2Cl)c2cc(C(=O)OCOC(=O)C(C)(C)C)ccc21 | < 0.5% | 0.6% | 6.5 ×10⁻⁶ cm/s | 73% | < 0.5% | 6.3 ×10⁻⁶ cm/s | metabolite_detected | metabolite_detected | metabolite_detected | metabolite_detected | –
4 | Cn1c(=O)c2c(nc(N3CCC[C@@H](N)C3)n2Cc2cc(F)ccc2Cl)c2ccc(C(=O)O)cc21 | – | – | – | – | – | – | – | – | – | – | Vd [18]: 31.5 L/kg; clearance [19]: 167 mL/min/kg; half-life [20]: 8.3 h; AUC [21]: 99.9 ng·h/mL
5 | CN(C)CCOC(=O)c1ccc2c(c1)c1nc(N3CCC[C@@H](N)C3)n(Cc3ccccc3Cl)c1c(=O)n2C.Cl | > 99% | 97% | < 0.1 ×10⁻⁶ cm/s | < 0.5% | > 99% | 0.6 ×10⁻⁶ cm/s | metabolite_detected | metabolite_detected | metabolite_detected | metabolite_detected | –
6 | Cn1c(=O)c2c(nc(N3CCC[C@@H](N)C3)n2Cc2ccccc2Cl)c2cc(C(=O)O)ccc21 | – | – | < 0.1 ×10⁻⁶ cm/s | – | – | < 0.1 ×10⁻⁶ cm/s | – | – | – | – | AUC [22]: 188 ng·h/mL; CLH (Liver microsome [23]): < 10 µL/min/mg; CLH (Liver microsome [24]): < 10 µL/min/mg; Vd [25]: 2.9 L/kg; clearance [26]: 132 mL/min/kg; half-life [27]: 1 h
7 | COC(=O)c1ccc2c(c1)c1nc(N3CCC[C@@H](N)C3)n(Cc3ccccc3Cl)c1c(=O)n2C.Cl | > 99% | 72% | 34.1 ×10⁻⁶ cm/s | 80% | < 0.5% | 47.4 ×10⁻⁶ cm/s | metabolite_detected | metabolite_detected | metabolite_detected | metabolite_detected | F (Rattus norvegicus [28]): 2.4%
